Measured values: ChEMBL document CHEMBL4346737, “Synthesis and evaluation of tetrahydropyrazolopyridine inhibitors of anion exchange protein SLC26A4 (pendrin)” (Bioorg Med Chem Lett, 2019)

Assays:
[1] = target: T1, Pendrin (Mus musculus, UniProt Q9R155); experiment: Inhibition of mouse PDS stably expressed in FRT cells coexpressing EYFP-H148Q/I152L/F46L assessed as reduction in I-/Cl- exchange incubated for 10 mins by fluorescence based assay; format: cell-based
T1 sequence (Q9R155 whole entry): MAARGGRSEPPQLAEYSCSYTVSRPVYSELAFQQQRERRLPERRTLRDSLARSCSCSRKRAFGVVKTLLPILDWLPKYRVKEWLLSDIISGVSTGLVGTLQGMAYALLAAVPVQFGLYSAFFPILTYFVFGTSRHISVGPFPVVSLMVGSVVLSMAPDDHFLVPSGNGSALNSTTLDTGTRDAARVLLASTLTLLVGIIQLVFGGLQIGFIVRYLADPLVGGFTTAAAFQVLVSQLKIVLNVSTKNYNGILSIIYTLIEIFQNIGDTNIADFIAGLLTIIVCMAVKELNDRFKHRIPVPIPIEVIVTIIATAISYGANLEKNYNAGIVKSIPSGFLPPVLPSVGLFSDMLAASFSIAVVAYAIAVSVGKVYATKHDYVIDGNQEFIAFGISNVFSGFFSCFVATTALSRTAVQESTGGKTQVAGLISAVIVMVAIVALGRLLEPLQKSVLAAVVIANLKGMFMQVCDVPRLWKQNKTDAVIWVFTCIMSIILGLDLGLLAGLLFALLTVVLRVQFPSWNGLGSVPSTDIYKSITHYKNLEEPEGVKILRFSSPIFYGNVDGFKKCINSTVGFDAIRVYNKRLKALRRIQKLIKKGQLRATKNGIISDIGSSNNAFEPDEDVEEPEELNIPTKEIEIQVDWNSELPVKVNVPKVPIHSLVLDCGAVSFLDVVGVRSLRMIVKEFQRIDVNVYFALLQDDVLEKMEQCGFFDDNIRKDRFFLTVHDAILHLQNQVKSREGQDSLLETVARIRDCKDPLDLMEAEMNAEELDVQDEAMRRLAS
Procedure, shortened: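 Fischer rat thyroid cells stably co-expressing murine pendrin and the halide-sensing YFP variant were used for Cl–/I– exchange. An I–-containing solution was added to the cells, and exchange was followed as the rate of fluorescence decrease. Inhibition was read as a slower decline in fluorescence.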

[2] = target: T2, Pendrin (Homo sapiens, UniProt O43511); experiment: Inhibition of human PDS stably expressed in FRT cells coexpressing EYFP-H148Q/I152L/F46L assessed as reduction in I-/Cl- exchange incubated for 10 mins by fluorescence based assay; format: cell-based
T2 sequence (O43511 whole entry): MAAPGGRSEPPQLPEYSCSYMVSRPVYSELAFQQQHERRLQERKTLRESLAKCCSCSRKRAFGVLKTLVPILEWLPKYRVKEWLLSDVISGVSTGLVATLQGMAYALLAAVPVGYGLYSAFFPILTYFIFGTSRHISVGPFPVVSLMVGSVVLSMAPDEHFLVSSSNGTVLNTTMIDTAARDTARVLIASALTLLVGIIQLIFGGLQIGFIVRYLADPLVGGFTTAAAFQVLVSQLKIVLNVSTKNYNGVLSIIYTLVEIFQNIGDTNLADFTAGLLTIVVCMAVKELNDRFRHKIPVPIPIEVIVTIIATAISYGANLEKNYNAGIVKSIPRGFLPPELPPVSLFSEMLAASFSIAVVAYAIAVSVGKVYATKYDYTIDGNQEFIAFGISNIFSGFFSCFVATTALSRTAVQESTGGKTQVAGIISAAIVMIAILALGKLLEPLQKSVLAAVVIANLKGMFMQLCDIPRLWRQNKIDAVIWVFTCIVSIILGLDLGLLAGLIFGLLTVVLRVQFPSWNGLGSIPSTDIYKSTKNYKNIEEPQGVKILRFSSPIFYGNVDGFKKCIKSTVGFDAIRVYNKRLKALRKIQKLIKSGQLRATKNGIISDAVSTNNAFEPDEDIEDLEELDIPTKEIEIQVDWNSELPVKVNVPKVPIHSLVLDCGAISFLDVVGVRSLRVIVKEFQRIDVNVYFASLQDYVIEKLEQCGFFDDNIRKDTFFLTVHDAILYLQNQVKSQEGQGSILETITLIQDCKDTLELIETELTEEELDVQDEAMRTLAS

Row | SMILES | IC50 [1] [µM] | IC50 [2] [µM]
1 | Cn1nc(COc2cc(F)c(F)c(F)c2)c2c1CCN(C(=O)Nc1ccc(Cl)cc1)C2 | 3.3 | –
2 | Cn1nc(COc2cc(F)cc(F)c2)c2c1CCN(S(C)(=O)=O)C2 | > 10 | –
3 | CCN(CC)S(=O)(=O)N1CCc2c(c(COc3cc(F)cc(F)c3)nn2C)C1 | > 10 | –
4 | Cn1nc(COc2cc(F)cc(F)c2)c2c1CCN(C(=S)Nc1ccc(Cl)cc1)C2 | > 10 | –
5 | Cn1nc(COc2cc(F)cc(F)c2)c2c1CCN(C(=O)Nc1ccc(Br)cc1)C2 | 3.3 | –
6 | Cn1nc(COc2cc(F)cc(F)c2)c2c1CCN(C(=S)NC1CCCCC1)C2 | > 10 | –
7 | Cn1nc(COc2cc(F)cc(F)c2)c2c1CCN(C(=O)NC(=O)c1ccccc1)C2 | > 10 | –
8 | CN(C)c1ccc(NC(=S)N2CCc3c(c(COc4cc(F)cc(F)c4)nn3C)C2)cc1 | > 10 | –
9 | Cn1nc(COc2cc(F)cc(F)c2)c2c1CCN(C(=O)NC1CCCCC1)C2 | > 10 | –

More lines, now with the values ahead:

Row | IC50 [1] [µM] | IC50 [2] [µM] | SMILES
10 | > 10 | – | Cn1nc(COc2cc(F)cc(F)c2)c2c1CCN(S(=O)(=O)c1ccc(C(F)(F)F)cc1)C2
11 | > 10 | – | CCOC(=O)c1nn(C)c2c1CN(C(=O)Nc1ccc(Cl)cc1)CC2
12 | 4.6 | – | Cn1nc(COc2ccc(F)c(F)c2)c2c1CCN(C(=O)Nc1ccc(Cl)cc1)C2
13 | 3.1 | – | Cn1nc(COc2cc(F)cc(F)c2)c2c1CCN(C(=O)Nc1ccc(Cl)cc1)C2
14 | – | 7 | Cn1nc(COc2cccc(F)c2)c2c1CCN(C(=O)Nc1ccc(Cl)cc1)C2
15 | > 10 | – | Cn1nc(COc2cc(F)cc(F)c2)c2c1CCN(S(=O)(=O)c1ccc(Cl)cc1)C2
16 | > 10 | – | CC(C)NC(=O)N1CCc2c(c(COc3cc(F)cc(F)c3)nn2C)C1
17 | > 10 | – | Cn1nc(C(=O)O)c2c1CCN(C(=O)Nc1ccc(Cl)cc1)C2
